PGC1a Ac signal: raises PGC1a acetylation signal in U2OS cells; U2OS PGC1a acetylation AlphaScreen, overnight; activation, % at 15.6 µM; 350,000 compounds, 0.21% hits;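 active = every replicate reaching activation of at least 50%, whatever the mean replicate activation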;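 note: hits raise the AlphaScreen acetylation signal above neutral controls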
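System – flag-PGC1a/GCN5 U2OS cells · Quantity – 7000 U2OS cells per well · Signal – AlphaScreen proximity luminescence, anti-acetyl-lysine antibody · Schedule – overnight compound treatment, 37 °C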
* hit, by the source's call. This excerpt belongs to a sample that is enriched for hits.

SMILES	PGC1a Ac signal
Nc1ccc2c(c1)C(=O)C(=O)c1ccccc1-2	-107
CC(=O)N(c1cccc(C)c1)S(=O)(=O)c1ccc(Cl)cc1	-53
O=C(CC1SC(=NCc2ccccc2)NC1=O)Nc1ccccc1 (configuration not stated)	99*
C=CCN1C(=O)N(/C=C/C)c2cccc3cccc1c23	60*
CC[C@H](C)[C@H](NC(=O)c1ccc(Cl)cc1)C(=O)OCC(=O)c1ccc2c(c1)NC(=O)CO2	-40
Cc1cc(NS(=O)(=O)c2ccc(NC(=O)CCCOc3ccccc3)cc2)no1	52*
Cc1ccccc1CS(=O)(=O)c1nnc([C@H](CC(C)C)NC(=O)OC(C)(C)C)o1	74*
OC(COc1ccc(CNCCc2ccc(C(F)(F)F)cc2)cc1)CN1CCCCC1 (configuration not stated)	54*
CCOC(=O)c1c2c(n(C)c1C)C(=O)C(=O)c1ccc(Br)cc1-2	83*
COc1cc(-c2cnc3c(NC=O)cc(-c4ccccc4)cn23)cc(OC)c1OC	105*
O=P(COCCOCCOCCOCP(=O)(c1ccccc1)c1ccccc1)(c1ccccc1)c1ccccc1	-44
COCC(=O)NCc1nc2ccccc2n1Cc1ccccc1F	-47
Cc1nc([N+](=O)[O-])c(Br)n1Cc1ccc(Cl)c(Cl)c1	90*
COc1ccc(OCC(=O)NNC(=O)c2c(-c3ccccc3Cl)noc2C)cc1	-62
Cc1cccn2c(=O)c3cc(C(=O)NCc4ccco4)c(=N)n(CCc4ccccc4)c3nc12	-55
Cn1nnnc1Sc1ncnc2scc(-c3ccc[nH]3)c12	91*
CC1(C)CCC[C@]2(C)[C@H]3Cc4cc(O)ccc4O[C@]3(C)CC[C@@H]12	67*
Cc1cccc(C(=O)O/N=C/c2c(Cl)n(C)c3ccccc23)c1	1
CC(NCc1cccs1)C(=O)NC1CCCCC1 (configuration not stated)	-45
Cc1ccc(S(=O)(=O)N(C)C[C@H]2Oc3ccc(NC(=O)CCC(F)(F)F)cc3C(=O)N([C@H](C)CO)C[C@@H]2C)cc1	-48
O=C(COC(=O)c1ccco1)NCc1ccc2c(c1)OCO2	-45
Cc1noc(C)c1S(=O)(=O)Nc1ccc2c(c1)C(=O)N([C@H](C)CO)C[C@H](C)[C@H](CN(C)C(=O)c1ccncc1)OCCCC[C@@H](C)O2	-41
CCCCOc1ccc(CNC(=O)NS(=O)(=O)c2ccc(OCC(C)C)cc2)cc1	-49
CN(C)CCOc1ccc(/C(=C(/CCCl)c2ccccc2)c2ccccc2)cc1	109*
Cn1c(=O)c2cc(S(=O)(=O)NCCC(=O)NCc3ccccc3Cl)ccc2n(C)c1=O	-47
SMILES	PGC1a Ac signal
C[C@H](CO)N1C[C@H](C)[C@@H](CN(C)CC2CCOCC2)Oc2ncc(Br)cc2C1=O	-89
Cc1cc(C(F)(F)F)n(-c2nc(C(=O)NNS(=O)(=O)c3ccccc3[N+](=O)[O-])cs2)n1	-110
O=C(NCc1cccnc1)/C(=C/c1ccc(-c2ccc(Cl)cc2)o1)S(=O)(=O)c1ccccc1	360*
O=C(C[C@H]1CC[C@@H](NC(=O)c2ccccc2)[C@H](CO)O1)Nc1ccc(-c2ccccc2)cc1	-44
C[C@@H]1CN([C@@H](C)CO)S(=O)(=O)c2ccc(C#CC3CCCCC3)cc2O[C@H]1CN(C)Cc1cccnc1	-60
CCCCC(=O)NCCc1cc2c(OC)ccc(OC)c2[nH]c1=O	-44
CC1CCCCC12NC(=O)N(CC(=O)NCc1ccc3c(c1)OCO3)C2=O (configuration not stated)	-46
CCC(=O)N1C[C@H](C)[C@@H](OC)CN(C)C(=O)c2cc(NC(=O)Nc3cccc(F)c3)ccc2OC[C@H]1C	-55
C=C1C(=O)[C@]23C[C@H]1CCC2[C@]1(C)CCC[C@@](C)(C(=O)O)C1C[C@@H]3O (some centres not stated)	-47
Cc1ccc(S(=O)(=O)/N=C2/C=C(Sc3ncn[nH]3)C(=O)c3ccccc32)cc1	-77
CC(=O)N(C1=C(N2CCOCC2)C(=O)c2ccccc2C1=O)c1ccc(C(=O)O)cc1	-40
O=C(CSc1nc2c(sc3ccccc32)c(=O)n1CCc1ccccc1)NCc1ccco1	-57
COc1ccc(NC(=O)/C(Cl)=C(/Cl)S(=O)Cc2ccccc2)cn1 (configuration not stated)	-71
C[C@@H]1CN([C@H](C)CO)C(=O)c2cc(NC(=O)Cc3ccccc3)ccc2O[C@@H]1CN(C)Cc1ccncc1	-49
Cc1cccc(C)c1OC1(c2ccccc2)OC(=O)c2ccccc21 (configuration not stated)	72*
CCCNC(=O)N(C)C[C@H]1Oc2cc(C#CCC(C)C)ccc2S(=O)(=O)N([C@@H](C)CO)C[C@H]1C	-51
Cc1ccc(Nc2nc(C)cc(C)c2C(N)=O)c(C)c1	-40
Cc1noc(C)c1NC(=O)Nc1cccc2c1O[C@H](CN(C)Cc1ccc(Oc3ccccc3)cc1)[C@H](C)CN([C@@H](C)CO)C2=O	-100
O=C(NCc1ccc2c(c1)OCO2)C1CCN(S(=O)(=O)c2cccs2)CC1	83*
Nc1ncnc(NCc2ccc(F)cc2)c1[N+](=O)[O-]	-50
O=C(Nc1ccccc1)C1=C(c2ccccc2)S(=O)(=O)CCS1(=O)=O	104*
Cc1cc(C)nc(NC(=O)c2c(-c3ccccc3Cl)noc2C)n1	77*
O=S1(=O)CC=C(CSC(=S)NC2CCS(=O)(=O)C2)C1 (configuration not stated)	-47
O=C(N/N=C/c1ccc(F)cc1)c1c(O)c2ccccc2[nH]c1=O	-45
COc1ccc(NC(=O)/C(Cl)=C(/Cl)S(=O)Cc2ccc(Cl)cc2)cn1 (configuration not stated)	-100
SMILES	PGC1a Ac signal
O=C(OCc1nc(-c2ccccc2)oc1COC(=O)c1ccco1)c1ccco1	-44
C/C=C/Cn1c(SCc2ccc(Cl)cc2)nc2c1c(=O)[nH]c(=O)n2C	-50
CC1C(=O)NN=C1C(=O)N/N=C\C(Br)=C\c1ccccc1 (configuration not stated)	404*
CC1CCCN(Cc2c(O)ccc3c4c(c(=O)oc23)CCCC4)C1 (configuration not stated)	-49
CC(C)(C)C(=O)Nc1sc2c(c1-c1nc3ccccc3[nH]1)CCCC2	65*
CC(C)CCCCCCCCCCCCC(=O)NCC(=O)NC1C(O)C(O)C(Nc2ncnc3nc[nH]c23)OC1C(O)CO (configuration not stated)	-96
C[C@@](Cc1ccc(O)c(O)c1)(NN)C(=O)O	-62
N#CC1(NC(=O)Cn2ncc(Cl)c(Cl)c2=O)CCCCC1	98*
CCCOc1ccc(/C=C/C(=O)O)cc1OC	-62
O=S(=O)(c1ccccc1)c1ncc(C(F)(F)F)cc1Cl	55*
COc1cc(Cn2c(N)c(C#N)c3nc4ccccc4nc32)cc(OC)c1	52*
COc1ccc2c(c1)sc1nc(-c3ccccc3)cn12	71*
CC(=O)c1ccc(N2CCN(c3ccc(S(=O)(=O)NCCCN(C)C)cc3[N+](=O)[O-])CC2)cc1	95*
Cc1cc(C)n(C(=O)c2ccc([N+](=O)[O-])cc2N)n1	-44
CCOCCCNc1nc2c(c(=O)n(C)c(=O)n2C)n1CCCc1ccccc1	-40
CCCCSc1ccc(NC(=O)c2cccnc2)cc1	70*

Source: PubChem (Broad Institute)
